Test [1] has as its system Rattus norvegicus. The experiment in a line: Assessment of antihypertensive activity at 100 mg/kg administered perorally by measuring the heart rate in rats. It counts as functional. The note with it: route oral.
Test [2] is filed under the species Rattus norvegicus. Type of test: functional, Artery. Particulars: dose 100 mg/kg; route oral.
In test [3] the test system is Rattus norvegicus. The experiment in a line: The antihypertensive activity was assessed by measuring the mean arterial blood pressure in rats when administered at 50 mg/kg. It counts as functional. In outline:
(§1)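 16-week-old male SH rats (Okamoto) were dosed by oral gavage in 3% starch in normal saline (2 mL/kg), plus an oral saline load of 25 mL/kg. They were redosed at 24 h without the saline load. MABP and HR were taken by direct femoral arterial puncture under local anesthesia 4 h after the second dose. HR was rounded to 10 bpm.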

The test system of test [4] is Rattus norvegicus. The experiment in a line: The antihypertensive activity was assessed by measuring the heart rate in rats when administered at 50 mg/kg. Type of test: functional. In outline: as §1
Test [5] has as its system Rattus norvegicus. The experiment in a line: The antihypertensive activity at 100 mg/kg administered perorally was assessed by measuring the mean arterial blood pressure (MABP) in rats. Particulars: route oral. Type of test: functional. In outline: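 Male SH rats (Okamoto, 16 weeks old) got 100 mg/kg by oral gavage in 3% starch in normal saline (2 mL/kg), then an oral 25 mL/kg saline load. They were redosed at 24 h without the load. MABP and HR were taken by direct femoral arterial puncture under local anesthesia 4 h after the second dose, in one to three rats per compound. Active: one rat reduced to 116 mmHg, or a two-rat average reduced to 122 mmHg.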

In test [6] the test system is Rattus norvegicus. The experiment in a line: The antihypertensive activity was assessed by measuring the heart rate in rats when administered at 10 mg/kg. Type of test: functional. In outline: as §1
In test [7] the test system is Rattus norvegicus. The experiment in a line: The antihypertensive activity was assessed by measuring the mean arterial blood pressure in rats when administered at 10 mg/kg. It counts as functional. In outline: as §1
The subject of test [8] is Rattus norvegicus. The experiment in a line: The antihypertensive activity was assessed by measuring the mean arterial blood pressure in rats when administered at 30 mg/kg. Type of test: functional. In outline: as §1
Test [9] deals with Rattus norvegicus. The experiment in a line: The antihypertensive activity was assessed by measuring the heart rate in rats when administered at 30 mg/kg. Type of test: functional. In outline: as §1

Experimental findings from ChEMBL document CHEMBL1124416, “5-(1-piperazinyl)-1H-1,2,4-triazol-3-amines as antihypertensive agents” (1989) are described below.

`Nc1n[nH]c(N2CCN(Cc3ccc4ccccc4n3)CC2)n1` showed an HR in test [1] of 440 beats min-1. In test [2], this molecule displayed an MABP of 121 mmHg.

Turning to `Cc1ccc(CN2CCN(c3n[nH]c(N)n3)CC2)cc1`, the MABP is recorded as 70 mmHg in [3] and 112 mmHg in test [2]. The HR worked out at 350 beats min-1 in test [4] and 340 beats min-1 in test [1].

On to `CN1CCN(c2n[nH]c(N)n2)CC1`, for which the HR in test [5] was 400 beats min-1; in test [4], 440 beats min-1. Further, the MABP worked out at 133 mmHg in [3] and 116 mmHg in test [2].

Turning to `COc1cc(CN2CCN(c3n[nH]c(N)n3)CC2)cc(OC)c1OC`, the HR in test [1] turned out to be 440 beats min-1. The molecule further showed an MABP in [2] of 132 mmHg.

Regarding `Nc1n[nH]c(N2CCN(Cc3cccc(C(F)(F)F)c3)CC2)n1`, in [1], the HR is reported as 390 beats min-1. For the same molecule, the MABP in test [2] was found to be 129 mmHg.

In the case of `CN(C)c1ccc(CN2CCN(c3n[nH]c(N)n3)CC2)cc1Br`, in test [1], the HR was 320 beats min-1. Moreover, the MABP in [2] came out at 116 mmHg.

For the molecule `Nc1n[nH]c(N2CCN(c3ccc(F)cc3)CC2)n1`, in test [1], the HR came to 420 beats min-1. Also, in test [2], the MABP worked out at 151 mmHg.

Consider `C=CCN1CCN(c2nc(N)n[nH]2)CC1`, for which the HR in test [1] turned out to be 360 beats min-1. The MABP in test [2] was found to be 96 mmHg.

Consider `CN(C)c1ccc(CN2CCN(c3n[nH]c(N)n3)CC2)cc1`, for which the MABP is on record as 129 mmHg in test [3] and 111 mmHg in [2]. Moreover, the values for the HR in test [4] and in test [1] were 440 beats min-1 and 380 beats min-1, respectively.

Consider `COc1ccccc1N1CCN(c2n[nH]c(N)n2)CC1`, for which, in [1], the HR came to 440 beats min-1. This molecule showed an MABP in test [2] of 157 mmHg.

For `CC(=O)N1CCN(c2n[nH]c(N)n2)CC1`, the HR in [1] was 440 beats min-1. Moreover, the MABP in test [2] is 142 mmHg.

`Nc1n[nH]c(N2CCN(C/C=C/c3ccccc3)CC2)n1`: the HR in test [1] is 430 beats min-1. Further, the MABP in [2] amounted to 101 mmHg.

For the molecule `Nc1n[nH]c(N2CCN(Cc3ccco3)CC2)n1`, the HR in test [6] is 440 beats min-1; in test [4], 370 beats min-1; in test [1] it was 410 beats min-1; in test [9], 440 beats min-1. The MABP in test [7] stood at 153 mmHg; in [3], 102 mmHg; in [2], 114 mmHg; in [8], 115 mmHg.

Molecule `Cc1cccc(CN2CCN(c3n[nH]c(N)n3)CC2)c1` displayed an HR in [1] of 440 beats min-1. The molecule also yielded an MABP in [2] of 132 mmHg.

Molecule `Nc1n[nH]c(N2CCN(CC3CCCCC3)CC2)n1` returned an HR in test [1] of 420 beats min-1. Moreover, in [2], the MABP was 123 mmHg.

Turning to `CN(C)CCCN1CCN(c2n[nH]c(N)n2)CC1`, in test [1], the HR stood at 420 beats min-1. The MABP in [2] is 140 mmHg.

Regarding `Nc1n[nH]c(N2CCN(CCc3ccccc3)CC2)n1`, the HR in [6] was 440 beats min-1; in test [1], 330 beats min-1. Besides, the figures for the MABP in [7] and in [2] were 142 mmHg and 77 mmHg, respectively.

Consider `Nc1n[nH]c(N2CCN(Cc3ccc(F)cc3Cl)CC2)n1`, for which the HR in test [1] is 410 beats min-1. In addition, in [2], the MABP turned out to be 145 mmHg.

With `Nc1n[nH]c(N2CCN(Cc3ccncc3)CC2)n1`, the HR in [1] worked out at 380 beats min-1. Also, the MABP in [2] was determined as 142 mmHg.

Regarding `Nc1n[nH]c(N2CCN(c3ccccc3)CC2)n1`, the HR in test [1] is given as 340 beats min-1. Further, the MABP in test [2] is given as 128 mmHg.

As for `Nc1n[nH]c(N2CCN(CCCc3ccccc3)CC2)n1`, the MABP in test [3] is reported as 95 mmHg; in test [2] it was 93 mmHg. The HR in test [4] turned out to be 520 beats min-1; in test [1], 380 beats min-1.

Regarding `Nc1n[nH]c(N2CCN(Cc3ccccc3[N+](=O)[O-])CC2)n1`, the HR in test [1] is given as 430 beats min-1. In addition, in [2], the MABP was determined as 135 mmHg.

In the case of `CCCCc1ccc(CN2CCN(c3n[nH]c(N)n3)CC2)cc1`, the HR in [1] is 360 beats min-1. Also, the MABP in test [2] came out at 136 mmHg.

Molecule `Nc1n[nH]c(N2CCN(Cc3ccc(F)cc3)CC2)n1` came in with an HR in [1] of 360 beats min-1. This molecule yielded an MABP in test [2] of 97 mmHg.

With `Nc1n[nH]c(N2CCN(Cc3ccccc3)CC2)n1`, the HR was 400 beats min-1 in [6] and 360 beats min-1 in test [1]. Further, the MABP in test [7] was 118 mmHg; in test [2] it was 102 mmHg.

In test [1], `Cc1ccccc1CN1CCN(c2n[nH]c(N)n2)CC1` showed an HR of 410 beats min-1. This molecule also displayed an MABP in [2] of 131 mmHg.

In test [1], `Nc1n[nH]c(N2CCN(C(=O)c3ccco3)CC2)n1` yielded an HR of 410 beats min-1. In test [2], the MABP was found to be 142 mmHg.

`Nc1n[nH]c(N2CCN(CCNCc3ccncc3)CC2)n1` showed an HR in test [1] of 440 beats min-1. In test [2], this molecule registered an MABP of 144 mmHg.

Regarding `Nc1n[nH]c(N2CCN(C(=O)c3ccc(-c4ccccc4)cc3)CC2)n1`, the HR in test [1] was 400 beats min-1. Besides, the MABP in test [2] was found to be 138 mmHg.

Molecule `CC(c1ccccc1)N1CCN(c2n[nH]c(N)n2)CC1` (stereo unspecified) had an HR in [1] of 370 beats min-1. In [2], this molecule yielded an MABP of 136 mmHg.

Molecule `Nc1n[nH]c(N2CCN(c3ccccn3)CC2)n1` gave an HR in test [1] of 430 beats min-1. For the same molecule, the MABP in [2] turned out to be 133 mmHg.

Regarding `CC(C)C(=O)N1CCN(c2n[nH]c(N)n2)CC1`, the HR in test [1] was found to be 410 beats min-1. In addition, the MABP in test [2] is on record as 141 mmHg.

As for `Clc1cccc(Cl)c1NC1=NCCN1` [CLONIDINE], the HR in [1] was determined as 180 beats min-1. For the same molecule, in [2], the MABP was 102 mmHg.

For the molecule `Nc1n[nH]c(N2CCN(Cc3ccccc3F)CC2)n1`, the values for the MABP in test [3] and in [2] were 79 mmHg and 97 mmHg, respectively. Further, the values for the HR in [4] and in test [1] were 330 beats min-1 and 350 beats min-1, respectively.

For `Nc1n[nH]c(N2CCN(CC3CC3)CC2)n1`, in test [1], the HR is recorded as 390 beats min-1. Besides, the MABP in test [2] stood at 104 mmHg.

In the case of `Nc1n[nH]c(N2CCN(Cc3c(Cl)cccc3Cl)CC2)n1`, the HR in test [1] amounted to 400 beats min-1. Also, in [2], the MABP is 140 mmHg.

In [1], `N#Cc1ccc(CN2CCN(c3nc(N)n[nH]3)CC2)cc1` returned an HR of 420 beats min-1. In test [2], this molecule yielded an MABP of 127 mmHg.

With `CC(C)(C)c1ccc(CN2CCN(c3n[nH]c(N)n3)CC2)cc1`, in test [1], the HR turned out to be 350 beats min-1. In [2], the MABP is 130 mmHg.

With `Nc1n[nH]c(N2CCN(C(c3ccccc3)c3ccc(Cl)cc3)CC2)n1` (stereo unspecified), the HR in [1] turned out to be 350 beats min-1. In [2], this molecule displayed an MABP of 115 mmHg.

For the molecule `Cc1cc(C)c(CN2CCN(c3n[nH]c(N)n3)CC2)c(C)c1`, the HR in [1] stood at 430 beats min-1. Moreover, the MABP in test [2] stood at 137 mmHg.

Take `Nc1ccc(CN2CCN(c3n[nH]c(N)n3)CC2)cc1`: the HR in test [1] came to 380 beats min-1. In test [2], this molecule came in with an MABP of 109 mmHg.

In test [1], `CC(C)(C)c1ccc(C(=O)N2CCN(c3n[nH]c(N)n3)CC2)cc1` gave an HR of 400 beats min-1. In [2], this molecule showed an MABP of 141 mmHg.

`Br.Br.Nc1n[nH]c(N2CCNCC2)n1`: the HR in [1] turned out to be 410 beats min-1. Moreover, the MABP in [2] is given as 92 mmHg.

For `Cc1ccc(C)c(CN2CCN(c3n[nH]c(N)n3)CC2)c1`, the HR in test [1] is 400 beats min-1. This molecule also had an MABP in test [2] of 139 mmHg.

In the case of `Cl.Cl.Nc1n[nH]c(N2CCN(Cc3cccc4ccccc34)CC2)n1`, the HR in [1] is 350 beats min-1. The same molecule came in with an MABP in test [2] of 133 mmHg.

For the molecule `Nc1n[nH]c(N2CCN(Cc3ccc(Cl)c(Cl)c3)CC2)n1`, in [1], the HR is 330 beats min-1. For the same molecule, the MABP in [2] was 95 mmHg.

`Nc1n[nH]c(N2CCN(CCCOc3ccccc3)CC2)n1` displayed an HR in [1] of 310 beats min-1. Also, the MABP in test [2] amounted to 89 mmHg.

In turn, `CN(C)c1ccc(CN2CCN(c3n[nH]c(N)n3)CC2)c(Cl)c1` gave an HR in [1] of 400 beats min-1. In addition, the MABP in test [2] was found to be 120 mmHg.

On to `COc1ccc(CN2CCN(c3n[nH]c(N)n3)CC2)c(OC)c1OC`, for which the HR in [1] is on record as 420 beats min-1. This molecule displayed an MABP in test [2] of 147 mmHg.

In the case of `Nc1n[nH]c(N2CCN(CC3CCCC3)CC2)n1`, the results for the MABP in test [3] and in [2] were 117 mmHg and 114 mmHg, respectively. The molecule further came in with an HR in [4] of 440 beats min-1.
